Experimental findings from ChEMBL document CHEMBL2396538, “Synthesis and biological evaluation of a novel series of aryl S,N-ketene acetals as antileishmanial agents” (Bioorg Med Chem Lett, 2013) are described below.

The test system of data set [1] is Leishmania donovani. Briefly: Antileishmanial activity against amastigote stage of Leishmania donovani infected in golden hamster assessed as inhibition of parasite multiplication at 50 mg/kg, ip administered 5 days measured on day 7 by Giemsa staining assay relative to control. The data set is classed as functional. Particulars: for inhibition in vivo at 50 mg/kg: route intraperitoneal. Put shortly: (§1)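 Golden hamster L. donovani model; 50 mg/kg given ip for 5 days. Biopsies were taken on day 7 after the last dose, and amastigotes were counted by Giemsa staining. Percent inhibition was derived by comparing infection intensity in treated versus untreated animals and against the initial count in treated animals.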

Data set [2] in a line: (§2) Selectivity index, ratio of CC50 for african green monkey vero cells to IC50 for amastigote stage of Leishmania donovani infected in mouse J774A.1 cells. The data set is classed as functional. Put shortly: (§3)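 Selectivity index calculated as CC₅₀ (Vero cells, 72 h MTT) divided by IC₅₀ against intracellular amastigotes in luciferase-reporter J-774A.1 macrophage assay.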
The nature of data set [3]: Cytotoxicity against african green monkey vero cells assessed as cell viability after 72 hrs by MTT assay. The class given is cell-based. Particulars: chlorocebus sabaeus. An outline of the steps: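 Exponentially growing Vero monkey kidney […] incubated with compounds for 72 h; viable cells detected with MTT (Mosmann method); CC₅₀ estimated.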
For data set [4], the system named is Leishmania donovani. Briefly: Antileishmanial activity against promastigote stage of Leishmania donovani assessed as parasite growth inhibition at 25 uM after 72 hrs by luciferase reporter gene assay relative to untreated control. The data set is classed as functional. Particulars: for inhibition of growth at 25 µM: read-out: GI. Put shortly: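 Luciferase-transfected L. donovani promastigotes (5 × 10^5/100 µL) exposed to compounds for 72 h. Suspension mixed 1:1 with Steady-Glo reagent; luminescence read as relative luminescence units. Inhibition calculated from luciferase activity of treated versus untreated parasites.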
In general terms: Reporter assays use an easily measured gene product as a stand-in for the process of interest.

The test system of data set [5] is Leishmania donovani. Briefly: Antileishmanial activity against amastigote stage of Leishmania donovani infected in mouse J774A.1 cells assessed as parasite growth inhibition after 72 hrs by luciferase reporter gene assay. The data set is classed as functional, organism-based. Particulars: J774.A1, 72 h. Put shortly: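 Mouse macrophage J-774A.1 cells (4 × 10^3/100 µL) were seeded, then infected with luciferase-transfected L. donovani promastigotes (4 × 10^4/100 µL), which transformed into intracellular amastigotes. Compounds at 0.62–40 µM for 72 h in CO₂ incubator. Medium replaced with PBS plus Steady-Glo; luminescence read. Growth inhibition versus untreated controls; IC₅₀ derived.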

Data set [6] concerns Leishmania donovani. Briefly: Antileishmanial activity against Leishmania donovani infected in hamster assessed as inhibition of parasite multiplication relative to control. The class given is functional. Put shortly: as §1
The test system of the next data set is Vero. Described as §2. The class given is functional. An outline of the steps: as §3
The next data set has as its system Syrian golden hamster. Briefly: Toxicity in golden hamster at 50 mg/kg, ip and po administered 5 days measured on day 7. The arrangement: dose 50 mg/kg, route oral. The class given is organism-based, Mesocricetus auratus. Particulars: in vivo, 120 h.
A short description of data set [7]: Metabolic stability in hamster liver microsomes at 25 uM by HPLC analysis in absence of NADPH and presence of CYP suicidal inhibitor 1-ABZT. Particulars: cricetinae.
The subject of data set [8] is Leishmania donovani. Briefly: Antileishmanial activity against amastigote stage of Leishmania donovani infected in golden hamster assessed as inhibition of parasite multiplication at 50 mg/kg, po administered 5 days measured on day 7 by Giemsa staining assay relative to control. The data set is classed as functional. An outline of the steps:
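L. donovani-infected hamsters received 50 mg/kg orally for 5 days. Post-treatment biopsy was on day 7 after the last dose, with Giemsa-stained amastigote counts. Percent inhibition came from comparing treated animals with untreated animals and with the treated animals' initial counts.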

pIC50: −log10 of the molar value. The source made the active and inactive calls. The calls are words filed in the database; no cut-off is given here.

For orientation: inhibition means how much of the control response was suppressed. The term CC50 denotes the concentration that lowers cell viability or growth by half. For orientation: pIC50 means −log10 of the IC50, conventionally taken in molar units. Turning to `COc1cc(/C=C/C(=O)/C=C(\NCc2ccccc2)SC)cc(OC)c1OC`, the inhibition entry with Leishmania donovani [1] was “inactive”. Besides, the “Ratio CC50/IC50” value in [2] is 36. Moreover, the CC50 at 72 h in [3] was 71.5 µM. Also, the inhibition of growth at 25 µM in the data set on Leishmania donovani [4] was determined as 98.6%. In addition, in the data set on Leishmania donovani [5], the negative logarithm of the IC50 (pIC50) is 5.70.
As to `COc1cc(/C=C/C(=O)C=C(SC)SC)cc(OC)c1OC`, the “inhibition (INH)” value in the data set on Leishmania donovani [6] was 66%.
As a reminder, the inhibition in vivo is the drop in the measured response relative to a control, in per cent. With `COc1ccc(N/C(=C\C(=O)/C=C/c2cc(OC)c(OC)c(OC)c2)SC)cc1`, the inhibition in vivo at 50 mg/kg with Leishmania donovani [1] is 32%. Besides, the “Ratio CC50/IC50” value in data set [2] is 69. Besides, in data set [3], the CC50 at 72 h was determined as 184 µM. In the data set with Leishmania donovani [4], the inhibition of growth at 25 µM stood at 99.1%. Besides, the negative-log IC50 (pIC50) in the data set with Leishmania donovani [5] is 5.59.
Taken in the same sequence, the figures for `COc1cc(/C=C/C(=O)/C=C(\Nc2ccc(F)cc2)SC)cc(OC)c1OC` were 72%, 36, 43.4 µM, 97.9% and 5.92.
In the case of `COc1cc(/C=C/C(=O)/C=C(\Nc2ccc(Cl)cc2)SC)cc(OC)c1OC`, the inhibition in vivo at 50 mg/kg in the data set on Leishmania donovani [1] was 21%. The “Ratio CC50/IC50” value in data set [2] stood at 36. Also, in [3], the cytotoxic concentration (CC50) at 72 h came out at 57.9 µM. Also, the inhibition of growth at 25 µM in the data set on Leishmania donovani [4] was 98.7%. Moreover, the negative logarithm of the IC50 (pIC50) in the data set on Leishmania donovani [5] is 5.80.
Consider Sodium stibogluconate, for which the inhibition with Leishmania donovani [1] stood at 89%. Besides, the Ratio CC50/IC50 in the data set on Vero worked out at 7. The “growth inhibition (GI)” value in the data set on Leishmania donovani [4] was “inactive”.
For the molecule `NC[C@@H]1O[C@H](O[C@H]2[C@@H](O)[C@H](O[C@@H]3[C@@H](O)[C@H](N)C[C@H](N)[C@H]3O[C@H]3O[C@H](CO)[C@@H](O)[C@H](O)[C@H]3N)O[C@@H]2CO)[C@H](N)[C@@H](O)[C@@H]1O` [PAROMOMYCIN], the inhibition in vivo at 50 mg/kg in the data set on Leishmania donovani [1] stood at 46%. In addition, in data set [2], the “Ratio CC50/IC50” value worked out at 2. Also, the CC50 at 72 h in [3] came to 86.6 µM. The “growth inhibition (GI)” value with Leishmania donovani [4] was “inactive”. In the data set with Leishmania donovani [5], the negative logarithm of the IC50 (pIC50) was 4.39.
In the case of `COc1cc(/C=C/C(=O)/C=C(\NC2CCCCC2)SC)cc(OC)c1OC`, in [2], the “Ratio CC50/IC50” value is listed as 7. The CC50 at 72 h in data set [3] is 22.7 µM. For the same molecule, the inhibition of growth at 25 µM with Leishmania donovani [4] was 98.9%. Moreover, the pIC50 in the data set on Leishmania donovani [5] was 5.46.
`COc1cc(/C=C/C(=O)/C=C(\Nc2ccccc2)SC)cc(OC)c1OC`: the Activity entry with Syrian golden hamster was “Non-toxic”. Moreover, the inhibition in vivo at 50 mg/kg in the data set with Leishmania donovani [1] stood at 83%; with Leishmania donovani [8], 64%. In addition, in data set [2], the “Ratio CC50/IC50” value came out at 31. The Stability entry in data set [7] is “Stable”. The cytotoxic concentration (CC50) at 72 h in data set [3] came out at 64.6 µM. Moreover, in the data set with Leishmania donovani [4], the inhibition of growth at 25 µM amounted to 96.2%. In addition, the pIC50 in the data set with Leishmania donovani [5] was 5.68.
